Laboratory results taken from ChEMBL document CHEMBL1641573, “3-[(Imidazolidin-2-yl)imino]indazole ligands with selectivity for the α(2)-adrenoceptor compared to the imidazoline I(1) receptor” (Bioorg Med Chem, 2011).

How the values were obtained:
[1] = molecular target: T1, Adrenergic receptor alpha-1 (Rattus norvegicus, UniProt P15823+P23944+P43140); assay: Displacement of [3H]prazosin from alpha1 adrenergic receptor in Sprague-Dawley rat brain membrane after 45 mins by liquid scintillation counting; assay type: cell membranes
T1 sequence (P15823 whole entry): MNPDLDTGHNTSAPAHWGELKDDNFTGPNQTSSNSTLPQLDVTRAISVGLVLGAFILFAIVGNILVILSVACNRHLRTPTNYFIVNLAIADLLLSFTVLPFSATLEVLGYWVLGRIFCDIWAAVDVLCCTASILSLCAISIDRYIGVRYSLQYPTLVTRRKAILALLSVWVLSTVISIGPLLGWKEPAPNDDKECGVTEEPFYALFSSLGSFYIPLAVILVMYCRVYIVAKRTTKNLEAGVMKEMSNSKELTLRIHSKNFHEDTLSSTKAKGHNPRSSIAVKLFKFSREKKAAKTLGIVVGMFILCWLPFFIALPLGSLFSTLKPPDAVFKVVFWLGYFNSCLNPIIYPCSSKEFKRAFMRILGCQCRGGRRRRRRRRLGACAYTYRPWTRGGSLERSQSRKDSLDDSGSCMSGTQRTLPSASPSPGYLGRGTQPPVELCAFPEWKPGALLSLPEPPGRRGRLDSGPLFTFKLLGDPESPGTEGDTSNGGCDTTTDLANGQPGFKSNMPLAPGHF
T1 sequence (P23944 whole entry): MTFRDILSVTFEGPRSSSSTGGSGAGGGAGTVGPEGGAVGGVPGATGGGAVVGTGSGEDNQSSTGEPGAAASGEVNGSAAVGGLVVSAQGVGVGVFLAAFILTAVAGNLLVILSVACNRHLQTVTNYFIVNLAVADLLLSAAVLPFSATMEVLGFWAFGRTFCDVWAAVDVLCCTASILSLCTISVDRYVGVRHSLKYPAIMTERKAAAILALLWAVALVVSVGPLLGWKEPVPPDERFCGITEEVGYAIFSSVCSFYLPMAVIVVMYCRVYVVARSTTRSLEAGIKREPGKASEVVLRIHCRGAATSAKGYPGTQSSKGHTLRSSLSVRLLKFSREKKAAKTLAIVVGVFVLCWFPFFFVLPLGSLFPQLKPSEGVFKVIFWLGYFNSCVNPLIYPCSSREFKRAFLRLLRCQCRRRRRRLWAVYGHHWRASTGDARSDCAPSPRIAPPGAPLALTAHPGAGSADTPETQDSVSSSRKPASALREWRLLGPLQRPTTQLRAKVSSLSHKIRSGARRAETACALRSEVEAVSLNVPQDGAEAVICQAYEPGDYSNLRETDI
T1 sequence (P43140 whole entry): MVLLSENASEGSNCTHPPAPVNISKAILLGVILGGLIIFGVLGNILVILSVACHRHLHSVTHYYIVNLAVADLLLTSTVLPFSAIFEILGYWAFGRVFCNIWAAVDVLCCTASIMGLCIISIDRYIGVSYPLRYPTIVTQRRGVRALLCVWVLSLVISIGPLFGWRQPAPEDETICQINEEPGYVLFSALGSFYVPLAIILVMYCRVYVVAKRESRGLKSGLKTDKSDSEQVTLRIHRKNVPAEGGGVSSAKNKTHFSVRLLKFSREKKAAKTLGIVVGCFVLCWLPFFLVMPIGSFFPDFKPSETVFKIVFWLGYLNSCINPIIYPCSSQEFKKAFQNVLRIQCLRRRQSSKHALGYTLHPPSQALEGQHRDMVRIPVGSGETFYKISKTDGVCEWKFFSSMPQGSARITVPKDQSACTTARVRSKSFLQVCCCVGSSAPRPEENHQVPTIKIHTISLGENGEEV
Outline: (§1)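 Crude P2 brain membranes from male Sprague–Dawley rats (0.2–0.3 mg protein) incubated with 11 concentrations (0.01 nM–100 µM) and 1 nM of [3H]2BFI (I2), [3H]prazosin (α1) or [3H]RX821002 (α2), at room temperature in triplicate. Non-specific binding: BU224, phenylephrine or rauwolscine. Filtration, scintillation counting, Ki by Cheng–Prusoff from 3–4 experiments.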

[2] = molecular target: T2, Adrenergic receptor alpha-2 (Rattus norvegicus, UniProt P22086+P19328+P22909); assay: Displacement of [3H]RX821002 from alpha2 adrenergic receptor in Sprague-Dawley rat brain membrane after 45 mins by liquid scintillation counting; assay type: cell membranes; outline: as §1
T2 sequence (P22086 whole entry): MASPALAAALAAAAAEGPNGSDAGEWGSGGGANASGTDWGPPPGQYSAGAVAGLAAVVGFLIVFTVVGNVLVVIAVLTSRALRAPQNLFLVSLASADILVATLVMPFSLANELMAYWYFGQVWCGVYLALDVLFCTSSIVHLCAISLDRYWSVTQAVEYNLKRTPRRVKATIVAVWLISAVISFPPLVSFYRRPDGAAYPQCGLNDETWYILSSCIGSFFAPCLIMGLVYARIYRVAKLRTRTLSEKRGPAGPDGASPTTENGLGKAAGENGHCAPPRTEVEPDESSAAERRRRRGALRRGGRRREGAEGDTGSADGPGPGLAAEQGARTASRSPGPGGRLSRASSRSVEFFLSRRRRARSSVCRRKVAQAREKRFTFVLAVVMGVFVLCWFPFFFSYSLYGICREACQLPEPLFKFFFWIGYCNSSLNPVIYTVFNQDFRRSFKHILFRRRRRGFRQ
T2 sequence (P19328 whole entry): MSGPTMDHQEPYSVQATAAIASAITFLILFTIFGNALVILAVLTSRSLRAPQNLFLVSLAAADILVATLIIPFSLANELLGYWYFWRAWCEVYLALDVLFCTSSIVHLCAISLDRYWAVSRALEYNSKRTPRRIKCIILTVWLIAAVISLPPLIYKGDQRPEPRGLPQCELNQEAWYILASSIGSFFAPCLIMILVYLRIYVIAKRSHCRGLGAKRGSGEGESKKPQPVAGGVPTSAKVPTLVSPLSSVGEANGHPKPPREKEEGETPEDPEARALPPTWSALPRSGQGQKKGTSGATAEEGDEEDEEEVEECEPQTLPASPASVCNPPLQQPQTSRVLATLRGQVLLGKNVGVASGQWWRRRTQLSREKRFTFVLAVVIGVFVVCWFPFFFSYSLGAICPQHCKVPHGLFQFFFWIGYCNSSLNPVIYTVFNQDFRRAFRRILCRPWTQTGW
T2 sequence (P22909 whole entry): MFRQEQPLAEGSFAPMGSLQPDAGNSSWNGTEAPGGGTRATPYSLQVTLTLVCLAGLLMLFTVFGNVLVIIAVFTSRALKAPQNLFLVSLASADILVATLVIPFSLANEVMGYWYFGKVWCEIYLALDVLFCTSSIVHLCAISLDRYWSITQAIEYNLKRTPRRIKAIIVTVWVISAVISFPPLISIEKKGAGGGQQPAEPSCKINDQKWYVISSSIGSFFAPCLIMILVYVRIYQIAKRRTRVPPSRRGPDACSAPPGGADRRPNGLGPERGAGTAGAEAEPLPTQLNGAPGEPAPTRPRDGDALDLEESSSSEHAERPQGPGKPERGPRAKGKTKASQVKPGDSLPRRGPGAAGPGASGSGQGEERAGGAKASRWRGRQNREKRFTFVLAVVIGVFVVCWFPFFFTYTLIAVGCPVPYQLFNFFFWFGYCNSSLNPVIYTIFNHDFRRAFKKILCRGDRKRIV

[3] = molecular target: Nischarin (Rattus norvegicus, UniProt Q4G017); assay: Displacement of [3H]clonidine from imidazoline I1 receptor in Sprague-Dawley rat kidney membrane after 45 mins by liquid scintillation counting; assay type: cell membranes
Chain of Nischarin (Q4G017 whole entry): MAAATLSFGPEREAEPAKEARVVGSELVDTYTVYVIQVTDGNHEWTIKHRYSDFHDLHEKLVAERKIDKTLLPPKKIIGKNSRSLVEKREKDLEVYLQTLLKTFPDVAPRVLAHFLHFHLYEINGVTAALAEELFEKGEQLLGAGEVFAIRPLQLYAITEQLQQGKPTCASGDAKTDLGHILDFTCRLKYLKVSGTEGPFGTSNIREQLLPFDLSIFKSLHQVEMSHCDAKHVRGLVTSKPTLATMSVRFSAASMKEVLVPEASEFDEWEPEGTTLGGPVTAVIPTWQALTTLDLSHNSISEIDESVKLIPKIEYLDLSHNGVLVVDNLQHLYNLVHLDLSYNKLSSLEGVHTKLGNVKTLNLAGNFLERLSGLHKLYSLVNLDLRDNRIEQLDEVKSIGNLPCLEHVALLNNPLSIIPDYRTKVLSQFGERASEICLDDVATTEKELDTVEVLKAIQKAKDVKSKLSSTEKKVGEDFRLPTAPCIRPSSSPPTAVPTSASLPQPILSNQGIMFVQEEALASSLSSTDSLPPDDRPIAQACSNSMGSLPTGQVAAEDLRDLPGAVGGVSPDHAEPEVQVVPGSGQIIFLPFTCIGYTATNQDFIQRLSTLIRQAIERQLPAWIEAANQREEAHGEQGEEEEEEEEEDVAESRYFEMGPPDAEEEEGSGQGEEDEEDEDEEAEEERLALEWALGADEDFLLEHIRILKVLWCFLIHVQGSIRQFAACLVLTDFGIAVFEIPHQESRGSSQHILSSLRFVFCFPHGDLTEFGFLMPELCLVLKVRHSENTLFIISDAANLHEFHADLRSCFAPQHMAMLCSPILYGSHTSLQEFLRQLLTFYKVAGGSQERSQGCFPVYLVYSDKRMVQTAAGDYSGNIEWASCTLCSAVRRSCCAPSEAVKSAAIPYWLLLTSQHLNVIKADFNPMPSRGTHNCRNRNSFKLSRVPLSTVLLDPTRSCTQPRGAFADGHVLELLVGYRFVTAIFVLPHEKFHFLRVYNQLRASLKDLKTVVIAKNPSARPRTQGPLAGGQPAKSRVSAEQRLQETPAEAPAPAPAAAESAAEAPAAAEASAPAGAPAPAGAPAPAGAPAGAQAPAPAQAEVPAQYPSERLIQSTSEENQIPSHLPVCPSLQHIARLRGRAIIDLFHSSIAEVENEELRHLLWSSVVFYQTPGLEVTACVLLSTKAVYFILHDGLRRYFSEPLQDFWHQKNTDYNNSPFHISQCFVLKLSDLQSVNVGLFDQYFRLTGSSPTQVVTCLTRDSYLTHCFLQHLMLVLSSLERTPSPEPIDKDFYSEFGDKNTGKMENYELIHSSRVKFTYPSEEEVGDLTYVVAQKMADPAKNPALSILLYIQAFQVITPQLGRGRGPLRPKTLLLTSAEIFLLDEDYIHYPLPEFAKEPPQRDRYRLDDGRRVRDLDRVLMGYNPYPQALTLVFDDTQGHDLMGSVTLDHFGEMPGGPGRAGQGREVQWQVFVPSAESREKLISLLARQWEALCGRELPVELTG
Outline: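 Specific binding defined by 10 µM rilmenidine. 11 test concentrations, 50 mM Tris-HCl pH 7.4, room temperature 45 min. Filtration through PEI-soaked glass-fibre filters, scintillation counting, IC50 by curve fitting.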

[4] = organism: Rattus norvegicus; assay: Selectivity ratio of IC50 for imidazoline I1 receptor in Sprague-Dawley rat kidney membrane to Ki for alpha2 adrenergic receptor in Sprague-Dawley rat brain membrane; assay type: cell membranes
[5] = molecular target: T3, Alpha-2A adrenergic receptor (Homo sapiens, UniProt P08913); assay: Agonist activity at human recombinant alpha2A adrenergic receptor expressed in CHO cells assessed as induction of [35S]GTPgammaS binding after 60 mins by scintillation counting; assay type: functional, cell-based
T3 sequence (P08913 whole entry): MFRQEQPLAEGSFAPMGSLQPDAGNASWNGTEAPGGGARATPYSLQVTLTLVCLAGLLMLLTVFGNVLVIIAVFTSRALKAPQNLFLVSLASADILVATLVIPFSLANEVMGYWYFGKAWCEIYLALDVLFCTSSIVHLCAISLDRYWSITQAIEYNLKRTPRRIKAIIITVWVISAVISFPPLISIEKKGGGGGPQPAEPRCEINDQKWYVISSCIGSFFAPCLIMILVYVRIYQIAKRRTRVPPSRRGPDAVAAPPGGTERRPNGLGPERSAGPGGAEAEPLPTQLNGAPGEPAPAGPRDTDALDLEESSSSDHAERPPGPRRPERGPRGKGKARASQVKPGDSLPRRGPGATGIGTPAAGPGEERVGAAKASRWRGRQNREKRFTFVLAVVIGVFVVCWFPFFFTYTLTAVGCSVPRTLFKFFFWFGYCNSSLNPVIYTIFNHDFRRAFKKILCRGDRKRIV
Outline: (§2)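 Membranes from CHO-K1 cells expressing human α2A-adrenoceptor, in Tris buffer pH 7.4 with 10 µM GDP, 5 mM MgCl2 and 150 mM NaCl; 5 µg protein preincubated with agonist 30 min at 37 °C, then 0.1 nM [35S]GTPγS for 60 min at 37 °C. Filtration and scintillation counting, duplicates, at least three repeats.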

[6] = molecular target: T4, Alpha-2A adrenergic receptor (Homo sapiens) (UniProt P08913); assay: Agonist activity at human recombinant alpha2A adrenergic receptor expressed in CHO cells assessed as induction of [35S]GTPgammaS binding after 60 mins by scintillation counting relative to noradrenaline; assay type: functional, cell-based
T4 sequence (whole entry): T3 sequence (P08913 whole entry)
Outline: as §2, with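 “repeats. Curve fit gave EC50 and intrinsic activity as % of noradrenaline.” for “repeats.”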

[7] = test system: Rattus norvegicus; assay: Cardioprotectant activity in Wistar rat assessed as change in mean arterial pressure at 0.01 mg/kg, iv; assay type: functional, Artery
[8] = test system: Rattus norvegicus; assay: Cardioprotectant activity in Wistar rat assessed as change in mean arterial pressure at 0.1 mg/kg, iv; assay type: functional, Artery
[9] = test system: Rattus norvegicus; assay: Cardioprotectant activity in Wistar rat assessed as change in mean arterial pressure at 1 mg/kg, iv; assay type: functional, Artery
[10] = test system: Rattus norvegicus; assay: Cardioprotectant activity in Wistar rat assessed as change in heart rate at 0.01 mg/kg, iv; assay type: functional
[11] = test system: Rattus norvegicus; assay: Cardioprotectant activity in Wistar rat assessed as change in heart rate at 0.1 mg/kg, iv; assay type: functional
[12] = test system: Rattus norvegicus; assay: Cardioprotectant activity in Wistar rat assessed as change in heart rate at 1 mg/kg, iv; assay type: functional

COc1cccc2[nH]nc(N=C3NCCN3)c12.Cl
Ki [1]: 0.196 µM | Ki [2]: 0.748 µM | IC50 [3]: 25.6 µM | Ratio [4]: 34

Cl.c1ccc2c(N=C3NCCN3)n[nH]c2c1
Ki [2]: 0.0394 µM | IC50 [3]: 3.22 µM | Ratio [4]: 82 | EC50 [5]: 0.082 µM | Intrinsic activity [6]: 55%

Cc1cccc([C@H](C)c2c[nH]cn2)c1C
Intrinsic activity [6]: 60%

Cl.Clc1cccc2c(N=C3NCCN3)n[nH]c12
Ki [1]: 0.684 µM | Ki [2]: 0.133 µM | IC50 [3]: 4.01 µM | Ratio [4]: 30 | EC50 [5]: 0.073 µM | Intrinsic activity [6]: 66% | Activity [7]: -12.2 mmHg | Activity [8]: -21.7 mmHg | Activity [9]: -37.2 mmHg | Activity [10]: -35 bpm | Activity [11]: -92 bpm | Activity [12]: -117 bpm

Cc1ccc2c(N=C3NCCN3)n[nH]c2c1.Cl
Ki [1]: 0.508 µM | Ki [2]: 0.176 µM | IC50 [3]: 16.6 µM | Ratio [4]: 94.3

Clc1cccc2c1cnn2N=C1NCCN1
EC50 [5]: 0.18 µM | Intrinsic activity [6]: 62%

Clc1cccc2cnn(N=C3NCCN3)c12
EC50 [5]: 0.015 µM | Intrinsic activity [6]: 48%

Cc1ccc2[nH]nc(N=C3NCCN3)c2c1.Cl
Ki [1]: 29 µM | Ki [2]: 11.4 µM | IC50 [3]: 21.2 µM | Ratio [4]: 2

Cl.Clc1ccc2[nH]nc(N=C3NCCN3)c2c1
Ki [1]: 0.121 µM | Ki [2]: 10.6 µM | IC50 [3]: > 100 µM | Ratio [4]: > 9.4

Cl.Clc1cccc2[nH]nc(N=C3NCCN3)c12
Ki [1]: 0.0693 µM | Ki [2]: 0.0159 µM | IC50 [3]: 1.84 µM | Ratio [4]: 115 | EC50 [5]: 0.24 µM | Intrinsic activity [6]: 13% | Activity [7]: -10.8 mmHg | Activity [8]: -10.8 mmHg | Activity [9]: -23.6 mmHg | Activity [10]: -37 bpm | Activity [11]: -40 bpm | Activity [12]: -68 bpm

Cl.Clc1ccc2c(N=C3NCCN3)n[nH]c2c1
Ki [1]: 0.386 µM | Ki [2]: 0.502 µM | IC50 [3]: 2.01 µM | Ratio [4]: 4

COc1ccc2[nH]nc(N=C3NCCN3)c2c1.Cl
Ki [1]: 0.244 µM | Ki [2]: 1.46 µM | IC50 [3]: > 100 µM | Ratio [4]: > 68

Cc1cccc2[nH]nc(N=C3NCCN3)c12.Cl
Ki [1]: 0.0465 µM | Ki [2]: 0.0226 µM | IC50 [3]: 32.5 µM | Ratio [4]: 690 | EC50 [5]: 0.014 µM | Intrinsic activity [6]: 40% | Activity [7]: -17.1 mmHg | Activity [8]: -53.5 mmHg | Activity [9]: -22 mmHg | Activity [10]: -43 bpm | Activity [11]: -132 bpm | Activity [12]: -155 bpm

c1ccc2c(c1)cnn2N=C1NCCN1 [MARSANIDINE]
EC50 [5]: 0.16 µM | Intrinsic activity [6]: 18%

Brc1cccc2[nH]nc(N=C3NCCN3)c12.Cl
Ki [1]: 0.984 µM | Ki [2]: 6.42 µM | IC50 [3]: 7.56 µM | Ratio [4]: 1

Cc1cccc2cnn(N=C3NCCN3)c12
EC50 [5]: 0.037 µM | Intrinsic activity [6]: 32%
